Measurements: ChEMBL document CHEMBL1921722, “In vitro and in vivo evaluation of select kahalalide F analogs with antitumor and antifungal activities” (Bioorg Med Chem, 2011)
Active and inactive are the calls of the source.

How the values were obtained:
OVCAR-4 [1] = assay: Cytotoxicity against human OVCAR4 cells by sulforhodamine B assay; assay type: functional
Outline: (§1)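 NCI Developmental Therapeutics Program 60-cell-line human tumor panel screen, run at NCI. A single-concentration pre-screen was followed by a five-concentration dose-response in 10-fold steps. GI50 is the concentration that reduces growth of treated cells to half that of untreated control cells. TGI is the concentration that completely halts growth.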

OVCAR-8 = assay: Cytotoxicity against human OVCAR8 cells by sulforhodamine B assay; assay type: functional
Outline: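 NCI Developmental Therapeutics Program 60-cell-line human tumor panel, standard procedure. Single-concentration prescreen first; active compounds then tested at five concentrations. GI50 is the concentration reducing growth of treated cells to half that of untreated controls.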

MCF7 = assay: Cytotoxicity against human MCF7 cells by sulforhodamine B assay; assay type: functional
M14 = assay: Cytotoxicity against human M14 cells assessed as cell growth at 8 nM by sulforhodamine B assay relative to control; assay type: functional; details: read-out: Activity
NCI-H322M [2] = assay: Cytotoxicity against human NCI-H322M cells assessed as cell growth at 8 nM by sulforhodamine B assay relative to control; assay type: functional; details: read-out: Activity
Escherichia coli = assay: Antimicrobial activity against Escherichia coli ATCC 35218 by CLSI method; assay type: functional, organism-based
T47D [3] = assay: Cytotoxicity against human T47D cells by sulforhodamine B assay; assay type: functional; outline: as §1
HOP-62 [4] = assay: Cytotoxicity against human HOP62 cells assessed as cell growth at 8 nM by sulforhodamine B assay relative to control; assay type: functional; details: read-out: Activity
MOLT-4 [5] = assay: Cytotoxicity against human MOLT4 cells assessed as cell growth at 8 nM by sulforhodamine B assay relative to control; assay type: functional; details: read-out: Activity
ACHN [6] = assay: Cytotoxicity against human ACHN cells assessed as cell growth at 8 nM by sulforhodamine B assay relative to control; assay type: functional; details: read-out: Activity
Outline: (§2)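 Run at NCI in the DTP 60-cell-line human tumor panel by standard procedure. Compounds were first screened at a single concentration, then tested at five tenfold-spaced concentrations. GI50 is the concentration reducing treated-cell growth to half that of untreated controls; TGI is the concentration completely halting growth.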

NCI/ADR-RES = assay: Cytotoxicity against human NCI/ADR-RES cells assessed as cell growth at 8 nM by sulforhodamine B assay relative to control; assay type: functional; details: read-out: Activity
HCT-116 = assay: Cytotoxicity against human HCT116 cells assessed as cell growth at 80 nM by sulforhodamine B assay relative to control; assay type: functional; details: read-out: Activity
SF-268 = assay: Cytotoxicity against human SF268 cells assessed as cell growth at 80 nM by sulforhodamine B assay relative to control; assay type: functional; details: read-out: Activity
OVCAR-4 [7] = assay: Cytotoxicity against human OVCAR4 cells assessed as cell growth at 80 nM by sulforhodamine B assay relative to control; assay type: functional; details: read-out: Activity
ACHN [8] = assay: Cytotoxicity against human ACHN cells assessed as cell growth at 80 nM by sulforhodamine B assay relative to control; assay type: functional; details: read-out: Activity; outline: as §2
RXF 393 = assay: Cytotoxicity against human RXF393 cells assessed as cell growth at 80 nM by sulforhodamine B assay relative to control; assay type: functional; details: read-out: Activity
Hs-578T = assay: Cytotoxicity against human Hs578T cells assessed as cell growth at 80 nM by sulforhodamine B assay relative to control; assay type: functional; details: read-out: Activity
HL-60(TB) = assay: Cytotoxicity against human HL-60(TB) cells assessed as cell growth at 800 nM by sulforhodamine B assay relative to control; assay type: functional; details: read-out: Activity
EKVX = assay: Cytotoxicity against human EKVX cells assessed as cell growth at 800 nM by sulforhodamine B assay relative to control; assay type: functional; details: read-out: Activity
HOP-92 [9] = assay: Cytotoxicity against human HOP92 cells assessed as cell growth at 800 nM by sulforhodamine B assay relative to control; assay type: functional; details: read-out: Activity
RPMI-8226 = assay: Cytotoxicity against human RPMI8226 cells assessed as cell growth at 8 uM by sulforhodamine B assay relative to control; assay type: functional; details: read-out: Activity
COLO 205 = assay: Cytotoxicity against human COLO205 cells assessed as cell growth at 8 uM by sulforhodamine B assay relative to control; assay type: functional; details: read-out: Activity; outline: as §2
TK-10 = assay: Cytotoxicity against human TK10 cells assessed as cell growth at 8 uM by sulforhodamine B assay relative to control; assay type: functional; details: read-out: Activity
T47D [10] = assay: Cytotoxicity against human T47D cells assessed as cell growth at 8 uM by sulforhodamine B assay relative to control; assay type: functional; details: read-out: Activity
MOLT-4 [11] = assay: Cytotoxicity against human MOLT4 cells assessed as cell growth at 80 uM by sulforhodamine B assay relative to control; assay type: functional; details: read-out: Activity
A549 [12] = assay: Cytotoxicity against human A549 cells assessed as cell growth at 80 uM by sulforhodamine B assay relative to control; assay type: functional; details: read-out: Activity; outline: as §2
HOP-62 [13] = assay: Cytotoxicity against human HOP62 cells assessed as cell growth at 80 uM by sulforhodamine B assay relative to control; assay type: functional; details: read-out: Activity
NCI-H23 = assay: Cytotoxicity against human NCI-H23 cells assessed as cell growth at 80 uM by sulforhodamine B assay relative to control; assay type: functional; details: read-out: Activity
NCI-H522 [14] = assay: Cytotoxicity against human NCI-H522 cells assessed as cell growth at 80 uM by sulforhodamine B assay relative to control; assay type: functional; details: read-out: Activity
HCC 2998 = assay: Cytotoxicity against human HCC2998 cells assessed as cell growth at 80 uM by sulforhodamine B assay relative to control; assay type: functional; details: read-out: Activity
HT-29 = assay: Cytotoxicity against human HT-29 cells assessed as cell growth at 80 uM by sulforhodamine B assay relative to control; assay type: functional; details: read-out: Activity
SK-MEL-2 = assay: Cytotoxicity against human SK-MEL-2 cells assessed as cell growth at 80 uM by sulforhodamine B assay relative to control; assay type: functional; details: read-out: Activity
UACC-257 = assay: Cytotoxicity against human UACC257 cells assessed as cell growth at 80 uM by sulforhodamine B assay relative to control; assay type: functional; details: read-out: Activity
A549 [15] = assay: Cytotoxicity against human A549 cells by sulforhodamine B assay; assay type: functional; outline: as §2
HOP-92 [16] = assay: Cytotoxicity against human HOP92 cells by sulforhodamine B assay; assay type: functional
Outline: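 Run by the NCI Developmental Therapeutics Program on its 60-line human tumour cell panel using the standard procedure. Compounds went through a single-concentration prescreen first, and those active by NCI criteria went on to a five-concentration growth-inhibition test. GI50 is the concentration that cuts growth of treated cells to half that of untreated control cells.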

NCI-H322M [17] = assay: Cytotoxicity against human NCI-H322M cells by sulforhodamine B assay; assay type: functional; outline: as §1
NCI-H522 [18] = assay: Cytotoxicity against human NCI-H522 cells by sulforhodamine B assay; assay type: functional; outline: as §1
SF-295 = assay: Cytotoxicity against human SF295 cells by sulforhodamine B assay; assay type: functional; outline: as §1
SNB-75 = assay: Cytotoxicity against human SNB75 cells by sulforhodamine B assay; assay type: functional; outline: as §1

SMILES: C/C=C1\NC(=O)[C@H](Cc2ccccc2)NC(=O)[C@@H](C(C)C)NC(=O)[C@@H]([C@@H](C)CC)NC(=O)[C@H](NC(=O)[C@H](NC(=O)[C@H](CCCNCc2ccc(N3CCOCC3)cc2)NC(=O)[C@H]2CCCN2C(=O)[C@H](NC(=O)[C@@H](NC(=O)[C@@H](NC(=O)[C@H](NC(=O)CCCC(C)C)C(C)C)[C@@H](C)O)C(C)C)C(C)C)[C@@H](C)CC)[C@@H](C)OC(=O)[C@H](C(C)C)NC1=O
- GI50 (OVCAR-4 [1]): 1.23 µM
- TGI (OVCAR-4 [1]; read-out: pTGI (converted)): 2.82 µM
- GI50 (OVCAR-8): 1.7 µM
- LC50 (OVCAR-8): > 75.9 µM
- GI50 (MCF7): 1.45 µM
- growth at 0.008 µM (M14): 99%
- growth at 0.008 µM (NCI-H322M [2]): 109%
- Activity (Escherichia coli): inactive
- GI50 (T47D [3]; read-out: GI50): 0.167 µM
- TGI (T47D [3]; read-out: TGI): 0.466 µM
- GI50 (T47D [3]; read-out: pGI50 (converted)): 0.166 µM
- TGI (T47D [3]; read-out: pTGI (converted)): 0.468 µM
- growth at 0.008 µM (HOP-62 [4]): 104%
- growth at 0.008 µM (MOLT-4 [5]): 103%
- growth at 0.008 µM (ACHN [6]): 100%
- growth at 0.008 µM (NCI/ADR-RES): 104%
- growth at 0.08 µM (HCT-116): 100%
- growth at 0.08 µM (SF-268): 103%
- growth at 0.08 µM (OVCAR-4 [7]): 102%
- growth at 0.08 µM (ACHN [8]): 102%
- growth at 0.08 µM (RXF 393): 99%
- growth at 0.08 µM (Hs-578T): 101%
- growth at 0.8 µM (HL-60(TB)): 93%
- growth at 0.8 µM (EKVX): 53%
- growth at 0.8 µM (HOP-92 [9]): 79%
- growth at 8 µM (RPMI-8226): -68%
- growth at 8 µM (COLO 205): -73%
- growth at 8 µM (TK-10): -77%
- growth at 8 µM (T47D [10]): -63%
- growth at 80 µM (MOLT-4 [11]): 7%
- growth at 80 µM (A549 [12]): 4%
- growth at 80 µM (HOP-62 [13]): -55%
- growth at 80 µM (NCI-H23): -85%
- growth at 80 µM (NCI-H522 [14]): -22%
- growth at 80 µM (HCC 2998): -69%
- growth at 80 µM (HT-29): 8%
- growth at 80 µM (SK-MEL-2): -32%
- growth at 80 µM (UACC-257): -28%
- GI50 (A549 [15]; read-out: GI50): 0.175 µM
- GI50 (A549 [15]; read-out: pGI50 (converted)): 0.174 µM
- GI50 (HOP-92 [16]): 1.7 µM
- LC50 (HOP-92 [16]): 47.9 µM
- TGI (HOP-92 [16]; read-out: pTGI (converted)): 7.08 µM
- GI50 (NCI-H322M [17]; read-out: GI50): 0.133 µM
- TGI (NCI-H322M [17]; read-out: TGI): 0.264 µM
- GI50 (NCI-H322M [17]; read-out: pGI50 (converted)): 0.132 µM
- TGI (NCI-H322M [17]; read-out: pTGI (converted)): 0.263 µM
- GI50 (NCI-H522 [18]): 5.01 µM
- LC50 (NCI-H522 [18]): > 75.9 µM
- TGI (NCI-H522 [18]; read-out: pTGI (converted)): 33.1 µM
- GI50 (SF-295): 1.74 µM
- LC50 (SF-295): > 75.9 µM
- TGI (SF-295; read-out: pTGI (converted)): 3.89 µM
- GI50 (SNB-75; read-out: GI50): 0.808 µM
- TGI (SNB-75; read-out: TGI): 1.9 µM
- GI50 (SNB-75; read-out: pGI50 (converted)): 0.813 µM
- TGI (SNB-75; read-out: pTGI (converted)): 1.91 µM
